# Measurements taken from article PMC10443532 (ACS Chemical Biology, 2023).
# Molecular target: T1, recombinant mouse Nape-pld (Mus musculus, UniProt Q8BH82)
# T1 sequence (Q8BH82 1-396): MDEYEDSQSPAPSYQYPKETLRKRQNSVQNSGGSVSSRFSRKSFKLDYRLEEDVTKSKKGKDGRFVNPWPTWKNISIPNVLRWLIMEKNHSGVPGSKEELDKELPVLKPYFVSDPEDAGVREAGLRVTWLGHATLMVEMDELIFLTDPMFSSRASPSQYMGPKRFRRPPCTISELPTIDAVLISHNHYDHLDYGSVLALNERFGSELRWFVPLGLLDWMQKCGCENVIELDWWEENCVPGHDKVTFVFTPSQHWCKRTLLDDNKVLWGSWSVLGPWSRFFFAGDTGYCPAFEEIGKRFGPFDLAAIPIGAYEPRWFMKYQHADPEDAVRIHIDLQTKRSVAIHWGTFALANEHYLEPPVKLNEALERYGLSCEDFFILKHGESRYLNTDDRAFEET
# Assay: VU534 competition assays with compounds known to bind Nape-pld
# Format: biochemical
# Conditions: for Effect on Nape-pld activity (compound alone): in presence of 0.4% NOG, 100 μM PE, 1 mM DCA
# Summary of the method: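 Enzyme (final 0.4 μg, 50 mM Tris, 0.4% N-octylglucoside) was preincubated with vehicle or a competitor for 30 min: dioleoyl-PE 100 μM, deoxycholic acid 1 mM, bithionol 3 μM or LEI-401 30 μM. Alternatively, 15 μM of an analog was used for 5 min. Graded test compound followed for 60 min, then flame-NAPE (0.5 μM) plus N-oleoyl-PE (9.5 μM). The 5-min fluorescence change was normalized to vehicle, 0 μM.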
smiles,measurement,setting,value
"C[C@H](CCC(=O)O)[C@H]1CC[C@H]2[C@@H]3CC[C@@H]4C[C@H](O)CC[C@]4(C)[C@H]3C[C@H](O)[C@]12C [DCA, deoxycholic acid]",Effect on Nape-pld activity (compound alone),,"slight, but nonsignificant trend for inhibition"
O=C(NCC1CC1)c1cc(N2CC[C@H](O)C2)nc(N2CCC[C@@H](c3ccccc3)C2)n1 [LEI-401],Effect on ability of 5 μM VU534 to activate Nape-pld,"graded concentrations of LEI-401 or VU233, flame-NAPE (Figure S5)",reduced the ability of 5 μM VU534 to activate Nape-pld in a concentration-dependent manner
"CCCCCCCC/C=C\CCCCCCCC(=O)OC[C@H](COP(=O)(O)OCCN)OC(=O)CCCCCCC/C=C\CCCCCCCC [PE, dioleoylphosphatidylethanolamine]",Effect on Nape-pld activity (compound alone),,"slight, but nonsignificant trend for inhibition"
